Converted amounts (≈) assume the structure as drawn.
How the values were obtained:
Type in all cases: functional
Enterococcus faecalis = experiment: In vitro minimum inhibitory concentration against Streptococcus faecalis ATCC 7080
Staphylococcus aureus = experiment: In vitro minimum inhibitory concentration against Staphylococcus aureus Tour
[1] = system: Staphylococcus haemolyticus; experiment: In vitro minimum inhibitory concentration against Staphylococcus hemolyticus 602 cell line; conditions: strain 602
Streptococcus pyogenes [2] = experiment: In vivo effective dose given perorally to mice infected with Streptococcus pyogenes C 203; conditions: po
How it was run: (§1)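 Mice (five per treatment group, five groups) infected intraperitoneally with about 10⁵ cells of Strep. pyogenes C 203, about 100× the LD50. ED50 (mg/kg) was calculated from the percentage of mice surviving at each dose on day 7.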

Streptococcus pyogenes [3] = experiment: In vitro minimum inhibitory concentration against Streptococcus pyogenes C 203
Streptococcus pneumoniae = experiment: In vitro minimum inhibitory concentration against Streptococcus pneumoniae UC41
Streptococcus pyogenes [4] = experiment: Subcutaneously administration into mice infected with Streptococcus pyogenes C 203; conditions: sc; how it was run: as §1
[5] = system: Staphylococcus epidermidis; experiment: In vitro minimum inhibitory concentration against Staphylococcus epidermis ATCC 12228

In the case of `CCNCCNC(=O)[C@H]1NC(=O)[C@H]2NC(=O)[C@H](NC(=O)[C@@H]3NC(=O)[C@H]4NC(=O)[C@@H](Cc5ccc(c(Cl)c5)Oc5cc3cc(c5O[C@@H]3O[C@@H](CO)[C@@H](O)[C@H](O)[C@@H]3NC(=O)CCCCCCC(C)C)Oc3ccc(cc3Cl)[C@H]2O[C@@H]2O[C@@H](CO)[C@@H](O)[C@H](O)[C@@H]2NC(C)=O)NC(=O)[C@H](N)c2ccc(O)c(c2)Oc2cc(O)cc4c2)c2ccc(O)c(c2)-c2c(O[C@H]3O[C@H](CO)[C@@H](O)[C@@H](O)[C@@H]3O)cc(O)cc21`, the MIC (Enterococcus faecalis) is reported as 0.12 µg/mL (≈ 0.0615 µM), the MIC (Staphylococcus aureus) is reported as 0.12 µg/mL (≈ 0.0615 µM) and the MIC [1] is reported as 0.12 µg/mL (≈ 0.0615 µM). It also gave an ED50 (Streptococcus pyogenes [2]) of 300 mg/kg, an MIC (Streptococcus pyogenes [3]) of 0.06 µg/mL (≈ 0.0308 µM) and an MIC (Streptococcus pneumoniae) of 0.12 µg/mL (≈ 0.0615 µM). The ED50 (Streptococcus pyogenes [4]) was 0.18 mg/kg and the MIC [5] was 0.06 µg/mL (≈ 0.0308 µM).

Compound `CNCCCN(C)C(=O)[C@H]1NC(=O)[C@H]2NC(=O)[C@H](NC(=O)[C@@H]3NC(=O)[C@H]4NC(=O)[C@@H](Cc5ccc(c(Cl)c5)Oc5cc3cc(c5O[C@@H]3O[C@@H](CO)[C@@H](O)[C@H](O)[C@@H]3NC(=O)CCCCCCC(C)C)Oc3ccc(cc3Cl)[C@H]2O[C@@H]2O[C@@H](CO)[C@@H](O)[C@H](O)[C@@H]2NC(C)=O)NC(=O)[C@H](N)c2ccc(O)c(c2)Oc2cc(O)cc4c2)c2ccc(O)c(c2)-c2c(O[C@H]3O[C@H](CO)[C@@H](O)[C@@H](O)[C@@H]3O)cc(O)cc21` has an MIC (Enterococcus faecalis) of 0.12 µg/mL (≈ 0.0611 µM), an MIC (Staphylococcus aureus) of 0.12 µg/mL (≈ 0.0611 µM) and an MIC [1] of 0.25 µg/mL (≈ 0.127 µM). For the same compound, the ED50 (Streptococcus pyogenes [2]) was greater than 300 mg/kg, the MIC (Streptococcus pyogenes [3]) was 0.06 µg/mL (≈ 0.0306 µM) and the MIC (Streptococcus pneumoniae) was 0.12 µg/mL (≈ 0.0611 µM). The ED50 (Streptococcus pyogenes [4]) was 0.13 mg/kg and the MIC [5] was 0.06 µg/mL (≈ 0.0306 µM).

With `CC(=O)N[C@@H]1[C@H](O[C@@H]2c3ccc(c(Cl)c3)Oc3cc4cc(c3O[C@@H]3O[C@@H](CO)[C@@H](O)[C@H](O)[C@@H]3NC(=O)CCCCCCC(C)C)Oc3ccc(cc3Cl)C[C@H]3NC(=O)[C@H](N)c5ccc(O)c(c5)Oc5cc(O)cc(c5)[C@H](NC3=O)C(=O)N[C@H]4C(=O)N[C@H]3C(=O)N[C@@H]2C(=O)N[C@H](C(=O)NCCCN)c2cc(O)cc(O[C@H]4O[C@H](CO)[C@@H](O)[C@@H](O)[C@@H]4O)c2-c2cc3ccc2O)O[C@@H](CO)[C@@H](O)[C@@H]1O` the MIC (Enterococcus faecalis) was 0.12 µg/mL (≈ 0.062 µM), the MIC (Staphylococcus aureus) was 0.12 µg/mL (≈ 0.062 µM) and the MIC [1] was 0.12 µg/mL (≈ 0.062 µM). The ED50 (Streptococcus pyogenes [2]) was 89.6 mg/kg, the MIC (Streptococcus pyogenes [3]) was 0.03 µg/mL (≈ 0.0155 µM) and the MIC (Streptococcus pneumoniae) was 0.12 µg/mL (≈ 0.062 µM). For the same compound, the ED50 (Streptococcus pyogenes [4]) was 0.08 mg/kg and the MIC [5] was 0.06 µg/mL (≈ 0.031 µM).

For `CC(=O)N[C@@H]1[C@H](O[C@@H]2c3ccc(c(Cl)c3)Oc3cc4cc(c3O[C@@H]3O[C@@H](CO)[C@@H](O)[C@H](O)[C@@H]3NC(=O)CCCCCCC(C)C)Oc3ccc(cc3Cl)C[C@H]3NC(=O)[C@H](N)c5ccc(O)c(c5)Oc5cc(O)cc(c5)[C@H](NC3=O)C(=O)N[C@H]4C(=O)N[C@H]3C(=O)N[C@@H]2C(=O)N[C@H](C(=O)NCCN(C)C)c2cc(O)cc(O[C@H]4O[C@H](CO)[C@@H](O)[C@@H](O)[C@@H]4O)c2-c2cc3ccc2O)O[C@@H](CO)[C@@H](O)[C@@H]1O`, the MIC (Enterococcus faecalis) was 0.12 µg/mL (≈ 0.0615 µM), the MIC (Staphylococcus aureus) was 0.12 µg/mL (≈ 0.0615 µM) and the MIC [1] was 0.12 µg/mL (≈ 0.0615 µM). For the same compound, the ED50 (Streptococcus pyogenes [2]) was 140 mg/kg, the MIC (Streptococcus pyogenes [3]) was 0.06 µg/mL (≈ 0.0308 µM) and the MIC (Streptococcus pneumoniae) was 0.06 µg/mL (≈ 0.0308 µM). It also gave an ED50 (Streptococcus pyogenes [4]) of 0.09 mg/kg and an MIC [5] of 0.06 µg/mL (≈ 0.0308 µM).

With `CC(=O)N[C@@H]1[C@H](O[C@@H]2c3ccc(c(Cl)c3)Oc3cc4cc(c3O[C@@H]3O[C@@H](CO)[C@@H](O)[C@H](O)[C@@H]3NC(=O)CCCCCCC(C)C)Oc3ccc(cc3Cl)C[C@H]3NC(=O)[C@H](N)c5ccc(O)c(c5)Oc5cc(O)cc(c5)[C@H](NC3=O)C(=O)N[C@H]4C(=O)N[C@H]3C(=O)N[C@@H]2C(=O)N[C@H](C(=O)NCCN)c2cc(O)cc(O[C@H]4O[C@H](CO)[C@@H](O)[C@@H](O)[C@@H]4O)c2-c2cc3ccc2O)O[C@@H](CO)[C@@H](O)[C@@H]1O` the MIC (Enterococcus faecalis) was 0.12 µg/mL (≈ 0.0624 µM), the MIC (Staphylococcus aureus) was 0.12 µg/mL (≈ 0.0624 µM) and the MIC [1] was 0.12 µg/mL (≈ 0.0624 µM). The ED50 (Streptococcus pyogenes [2]) was 139 mg/kg, the MIC (Streptococcus pyogenes [3]) was 0.06 µg/mL (≈ 0.0312 µM) and the MIC (Streptococcus pneumoniae) was 0.12 µg/mL (≈ 0.0624 µM). For the same compound, the ED50 (Streptococcus pyogenes [4]) was 0.18 mg/kg and the MIC [5] was 0.06 µg/mL (≈ 0.0312 µM).

`CC(=O)N[C@@H]1[C@H](O[C@@H]2c3ccc(c(Cl)c3)Oc3cc4cc(c3O[C@@H]3O[C@@H](CO)[C@@H](O)[C@H](O)[C@@H]3NC(=O)CCCCCCC(C)C)Oc3ccc(cc3Cl)C[C@H]3NC(=O)[C@H](N)c5ccc(O)c(c5)Oc5cc(O)cc(c5)[C@H](NC3=O)C(=O)N[C@H]4C(=O)N[C@H]3C(=O)N[C@@H]2C(=O)N[C@H](C(=O)N(C)CCN(C)C)c2cc(O)cc(O[C@H]4O[C@H](CO)[C@@H](O)[C@@H](O)[C@@H]4O)c2-c2cc3ccc2O)O[C@@H](CO)[C@@H](O)[C@@H]1O` showed an MIC (Enterococcus faecalis) of 0.06 µg/mL (≈ 0.0306 µM), an MIC (Staphylococcus aureus) of 0.12 µg/mL (≈ 0.0611 µM) and an MIC [1] of 0.25 µg/mL (≈ 0.127 µM). It also gave an ED50 (Streptococcus pyogenes [2]) of 90 mg/kg, an MIC (Streptococcus pyogenes [3]) of 0.06 µg/mL (≈ 0.0306 µM) and an MIC (Streptococcus pneumoniae) of 0.06 µg/mL (≈ 0.0306 µM). For the same compound, the ED50 (Streptococcus pyogenes [4]) was 0.15 mg/kg and the MIC [5] was 0.06 µg/mL (≈ 0.0306 µM).

`CC(=O)N[C@@H]1[C@H](O[C@@H]2c3ccc(c(Cl)c3)Oc3cc4cc(c3O[C@@H]3O[C@@H](CO)[C@@H](O)[C@H](O)[C@@H]3NC(=O)CCCCCCC(C)C)Oc3ccc(cc3Cl)C[C@H]3NC(=O)[C@H](N)c5ccc(O)c(c5)Oc5cc(O)cc(c5)[C@H](NC3=O)C(=O)N[C@H]4C(=O)N[C@H]3C(=O)N[C@@H]2C(=O)N[C@H](C(=O)NCC(=O)O)c2cc(O)cc(O[C@H]4O[C@H](CO)[C@@H](O)[C@@H](O)[C@@H]4O)c2-c2cc3ccc2O)O[C@@H](CO)[C@@H](O)[C@@H]1O` gave an MIC (Enterococcus faecalis) of 0.25 µg/mL (≈ 0.129 µM), an MIC (Staphylococcus aureus) of 0.12 µg/mL (≈ 0.062 µM) and an ED50 (Streptococcus pyogenes [2]) greater than 300 mg/kg. The MIC (Streptococcus pyogenes [3]) was 0.12 µg/mL (≈ 0.062 µM), the MIC (Streptococcus pneumoniae) was 0.12 µg/mL (≈ 0.062 µM) and the ED50 (Streptococcus pyogenes [4]) was 0.23 mg/kg. For the same compound, the MIC [5] was 0.12 µg/mL (≈ 0.062 µM).

Compound `CC(=O)N[C@@H]1[C@H](O[C@@H]2c3ccc(c(Cl)c3)Oc3cc4cc(c3O[C@@H]3O[C@@H](CO)[C@@H](O)[C@H](O)[C@@H]3NC(=O)CCCCCCC(C)C)Oc3ccc(cc3Cl)C[C@H]3NC(=O)[C@H](N)c5ccc(O)c(c5)Oc5cc(O)cc(c5)[C@H](NC3=O)C(=O)N[C@H]4C(=O)N[C@H]3C(=O)N[C@@H]2C(=O)N[C@H](C(=O)N2CCSCC2)c2cc(O)cc(O[C@H]4O[C@H](CO)[C@@H](O)[C@@H](O)[C@@H]4O)c2-c2cc3ccc2O)O[C@@H](CO)[C@@H](O)[C@@H]1O` has an MIC (Enterococcus faecalis) of 0.12 µg/mL (≈ 0.0611 µM), an MIC (Staphylococcus aureus) of 0.12 µg/mL (≈ 0.0611 µM) and an ED50 (Streptococcus pyogenes [2]) of 220 mg/kg. The MIC (Streptococcus pyogenes [3]) was 0.06 µg/mL (≈ 0.0305 µM), the MIC (Streptococcus pneumoniae) was 0.12 µg/mL (≈ 0.0611 µM) and the ED50 (Streptococcus pyogenes [4]) was 0.08 mg/kg. It also gave an MIC [5] of 0.25 µg/mL (≈ 0.127 µM).

Compound `CC(=O)N[C@@H]1[C@H](O[C@@H]2c3ccc(c(Cl)c3)Oc3cc4cc(c3O[C@@H]3O[C@@H](CO)[C@@H](O)[C@H](O)[C@@H]3NC(=O)CCCCCCC(C)C)Oc3ccc(cc3Cl)C[C@H]3NC(=O)[C@H](N)c5ccc(O)c(c5)Oc5cc(O)cc(c5)[C@H](NC3=O)C(=O)N[C@H]4C(=O)N[C@H]3C(=O)N[C@@H]2C(=O)N[C@H](C(=O)NCCN2CCOCC2)c2cc(O)cc(O[C@H]4O[C@H](CO)[C@@H](O)[C@@H](O)[C@@H]4O)c2-c2cc3ccc2O)O[C@@H](CO)[C@@H](O)[C@@H]1O` has an MIC (Enterococcus faecalis) of 0.12 µg/mL (≈ 0.0602 µM), an MIC (Staphylococcus aureus) of 0.12 µg/mL (≈ 0.0602 µM) and an ED50 (Streptococcus pyogenes [2]) of 300 mg/kg. It also gave an MIC (Streptococcus pyogenes [3]) of 0.06 µg/mL (≈ 0.0301 µM), an MIC (Streptococcus pneumoniae) of 0.12 µg/mL (≈ 0.0602 µM) and an ED50 (Streptococcus pyogenes [4]) of 0.08 mg/kg. For the same compound, the MIC [5] was 0.12 µg/mL (≈ 0.0602 µM).

Reference: ChEMBL document CHEMBL1124366, “Synthesis and biological properties of N63-carboxamides of teicoplanin antibiotics. Structure-activity relationships” (J Med Chem, 1989)
